Experimental data published in ChEMBL document CHEMBL3774372, “Design, physico-chemical properties and biological evaluation of some new N-[(phenoxy)alkyl]- and N-{2-[2-(phenoxy)ethoxy]ethyl}aminoalkanols as anticonvulsant agents” (Bioorg Med Chem, 2016).
Activity calls are given as the source filed them.

Columns and labels:
Vibrio harveyi [1] = assay: Antimutagenic activity against Vibrio harveyi BB7 assessed as inhibition of NQNO-induced mutagenicity after 48 hrs; type: functional
Summary of the method: (§1)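 V. harveyi cultures grown exponentially to A600 0.1 at 30 °C, exposed to test compound for 15 min, then to NQNO, and grown on to A600 0.3–0.4. 5 × 10⁶ cells plated on BOSS agar with neomycin (100, final). Neomycin-resistant colonies counted after 48 h at 30 °C. Result given as % inhibition of NQNO mutagenicity; three independent repeats.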

Mus musculus [2] = assay: Neurotoxicity in mouse at 300 mg/kg, ip after 0.5 hrs by rotarod test; type: toxicity, organism-based; conditions: in vivo
Summary of the method: (§2)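 Mice were dosed ip with compound suspended in 0.5% methylcellulose. Rotarod: a 1 in. knurled rod turning at 6 rpm. Neurotoxicity was scored as failure to stay on the rod for at least 1 min in each of three trials. Results are given as the number of animals affected out of the number tested.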

Mus musculus [3] = assay: Anticonvulsant activity in mouse assessed as protection against subcutaneous pentylenetetrazol-induced seizures at 30 mg/kg, ip measured after 4 hrs; type: functional, organism-based
Summary of the method: (§3)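 Mice dosed ip as 0.5% methylcellulose suspension; pentylenetetrazole 85 mg/kg in 0.9% NaCl injected subcutaneously into posterior midline, animals watched at least 30 min. Protection = no threshold seizure (single clonic spasm episode lasting ≥5 s); scored protected/tested.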

Mus musculus [4] = assay: Anticonvulsant activity in mouse assessed as protection against maximal electric shock-induced seizures at 30 mg/kg, ip measured after 4 hrs; type: functional, organism-based
Summary of the method: (§4)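 Mice dosed ip with suspension in 0.5% methylcellulose; maximal electroshock applied at the listed time after dosing. Protection = abolition of hindlimb tonic extension component of seizure; reported as animals protected/animals tested.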

Mus musculus [5] = assay: Neurotoxicity in mouse at 30 mg/kg, ip after 0.5 hrs by rotarod test; type: toxicity, organism-based; conditions: in vivo; summary of the method: as §2
Mus musculus [6] = assay: Anticonvulsant activity in mouse assessed as protection against subcutaneous pentylenetetrazol-induced seizures at 30 mg/kg, ip measured after 0.5 hrs; type: functional, organism-based; summary of the method: as §3
Vibrio harveyi [7] = assay: Antimutagenic activity against Vibrio harveyi BB7X assessed as inhibition of NQNO-induced mutagenicity after 48 hrs; type: functional; summary of the method: as §1
in vitro [8] = conditions: mouse, liver microsomes
Vibrio harveyi [9] = assay: Mutagenicity in Vibrio harveyi BB7 assessed as number of colonies after 48 hrs (reference value: 13 to 14 no_unit); type: ADME, organism-based; conditions: in vivo
Summary of the method: (§5)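 Vibrio harveyi mutagenicity test: test compound was added to exponentially growing cultures (A600 = 0.1, 30 °C) and grown to OD600 0.3–0.4. Then 5 × 10^6 cells were plated on BOSS agar with neomycin (final 100 µg/mL) and incubated 48 h at 30 °C. Neomycin-resistant colonies were counted. Triplicate; controls were water, DMSO and NQNO 40 ng/mL.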

Mus musculus [10] = assay: Anticonvulsant activity in mouse assessed as protection against subcutaneous pentylenetetrazol-induced seizures at 100 mg/kg, ip measured after 4 hrs; type: functional, organism-based; summary of the method: as §3
Vibrio harveyi [11] = assay: Mutagenicity in Vibrio harveyi BB7M assessed as number of colonies after 48 hrs (reference value: 13 to 14 no_unit); type: ADME, organism-based; conditions: in vivo; summary of the method: as §5
Mus musculus [12] = assay: Neurotoxicity in mouse at 30 mg/kg, ip after 4 hrs by rotarod test; type: toxicity, organism-based; conditions: in vivo; summary of the method: as §2
Mus musculus [13] = assay: Neurotoxicity in mouse at 100 mg/kg, ip after 4 hrs by rotarod test; type: toxicity, organism-based; conditions: in vivo; summary of the method: as §2
Vibrio harveyi [14] = assay: Antimutagenic activity against Vibrio harveyi BB7XM assessed as inhibition of NQNO-induced mutagenicity after 48 hrs; type: functional; summary of the method: as §1
in vitro [15] = conditions: mouse, liver microsomes; remark: listed apart in the source
Vibrio harveyi [16] = assay: Mutagenicity in Vibrio harveyi BB7XM assessed as number of colonies after 48 hrs (reference value: 14 no_unit); type: ADME, organism-based; conditions: in vivo; summary of the method: as §5
Mus musculus [17] = assay: Anticonvulsant activity in mouse assessed as protection against maximal electric shock-induced seizures at 100 mg/kg, ip measured after 0.5 hrs; type: functional, organism-based; summary of the method: as §4
Vibrio harveyi [18] = assay: Antimutagenic activity against Vibrio harveyi BB7M assessed as inhibition of NQNO-induced mutagenicity after 48 hrs; type: functional; summary of the method: as §1
Mus musculus [19] = assay: Anticonvulsant activity in mouse assessed as protection against maximal electric shock-induced seizures at 30 mg/kg, ip measured after 0.5 hrs; type: functional, organism-based; summary of the method: as §4
Vibrio harveyi [20] = assay: Mutagenicity in Vibrio harveyi BB7X assessed as number of colonies after 48 hrs (reference value: 15 to 16 no_unit); type: ADME, organism-based; conditions: in vivo; summary of the method: as §5
Mus musculus [21] = assay: Anticonvulsant activity in mouse assessed as protection against subcutaneous pentylenetetrazol-induced seizures at 100 mg/kg, ip measured after 0.5 hrs; type: functional, organism-based; summary of the method: as §3
[22] = Retention time of the compound in mouse liver microsomes at 20 uM preincubated for 15 mins followed by addition of NADPH-regenerating system measured after 5 to 90 mins by […] analysis; type: ADME
Summary of the method: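 Mouse liver microsomes (0.4 mg/mL) with test compound (20 µM) in 100 mM potassium phosphate, pH 7.4, were preincubated 15 min at 37 °C. An NADPH-regenerating system was then added and incubation ran 5–90 min at 37 °C. Levallorphan (20 µM) served as internal standard, and reactions were quenched with perchloric acid. The supernatant was analysed by UPLC/MS. Duplicate incubations.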

Mus musculus [23] = assay: Anticonvulsant activity in mouse assessed as protection against maximal electric shock-induced seizures at 100 mg/kg, ip measured after 4 hrs; type: functional, organism-based; summary of the method: as §4
Mus musculus [24] = assay: Anticonvulsant activity in mouse assessed as protection against maximal electric shock-induced seizures at 3 mg/kg, ip measured after 0.5 hrs; type: functional, organism-based; summary of the method: as §4
Mus musculus [25] = assay: Neurotoxicity in mouse at 100 mg/kg, ip after 0.5 hrs by rotarod test; type: toxicity, organism-based; conditions: in vivo; summary of the method: as §2
Mus musculus [26] = assay: Anticonvulsant activity in mouse assessed as protection against maximal electric shock-induced seizures at 10 mg/kg, ip measured after 0.5 hrs; type: functional, organism-based; summary of the method: as §4

| SMILES | Activity (Mus musculus [2]) | Activity (Mus musculus [3]) | Activity (Mus musculus [4]) | Activity (Mus musculus [5]) | Activity (Mus musculus [6]) | Activity (Mus musculus [10]) | Activity (Mus musculus [12]) | Activity (Mus musculus [13]) | Activity (Mus musculus [17]) | Activity (Mus musculus [19]) | Activity (Mus musculus [21]) | further results |
| --- | --- | --- | --- | --- | --- | --- | --- | --- | --- | --- | --- | --- |
| Cc1cc(C)c(OCCOCCNC(C)CO)c(C)c1 (configuration not stated) | Toxic | inactive | inactive | Non-toxic | inactive | inactive | Non-toxic | Non-toxic | Active | inactive | inactive | inhibition (INH) (Vibrio harveyi [1]): 81%; inhibition (INH) (Vibrio harveyi [7]): 38%; microsomal CLint at 20 µM (in vitro [8]): 13 µL/min/mg; Activity (Vibrio harveyi [9]): 25; Activity (Vibrio harveyi [11]): 19; inhibition (INH) (Vibrio harveyi [14]): 43%; half-life at 20 µM (in vitro [15]): 2.27 h; Activity (Vibrio harveyi [16]): 24; inhibition (INH) (Vibrio harveyi [18]): 62%; Activity (Vibrio harveyi [20]): 24; Retention_time [22]: 4.31 min |
| Cc1cc(C)c(OCCN[C@H](C)CO)c(C)c1 | Toxic | inactive | inactive | Non-toxic | inactive | inactive | Non-toxic | Non-toxic | Active | Active | inactive | Activity (Mus musculus [23]): inactive; Activity (Mus musculus [24]): inactive; Activity (Mus musculus [25]): Toxic; Activity (Mus musculus [26]): inactive |
